Measured values as given in the EternaBench riboswitch data.

Tested on: MS2 coat protein
Assay: apparent Kd, MS2 coat protein; higher = weaker binding; RNA-MaP array; FMN 200 µM where present
In short: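 Stalled E. coli RNA polymerase transcribed the designs on Illumina sequencing-chip clusters. SNAP-549-labelled MS2 coat protein was titrated from 0.7 or 1.5 nM, doubling to 3 µM, without and then with constant ligand, in 100 mM Tris-HCl pH 7.5, 80 mM KCl, 4 mM MgCl2, BSA, DTT, yeast tRNA and Tween-20. Per-cluster binding curves were fitted to green signal normalised to red-channel RNA signal and control-cluster median Fmax. The apparent Kd is the median of the filtered fits.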

[1] = designed as: ON switch for flavin mononucleotide, no ligand
[2] = ligand present: flavin mononucleotide, designed as: ON switch for flavin mononucleotide
[3] = designed as: OFF switch for flavin mononucleotide, no ligand
[4] = ligand present: flavin mononucleotide, designed as: OFF switch for flavin mononucleotide

| Sequence | apparent Kd [1] [nM] | apparent Kd [2] [nM] | apparent Kd [3] [nM] | apparent Kd [4] [nM] |
| --- | --- | --- | --- | --- |
| GUAGCAAUCGGAGGAUAUUCAUACCGGAAACGGACAUGAGGAUCACCCAUGUGGCGAAAGCCUUGGGAGAAGGCCGAUUGCUAC | 614 | 21.2 |  |  |
| UAGUCGGUAGAUAAUAAUGAAUACAUGAGGAUCACCCAUGUAUAGGAUAUCGUCAGGAAUACUGACGAGAAGGAUACAUCCGAC |  |  | 16.1 | 18.4 |
| UUCGGCGCAGGAUAUGCGGUUCUGUGUUGAAUCGGCGCGGGACAUGAGGAUCACCCAUGUAGAAGGGUGUUGGG |  |  | 361 | 287 |
| ACAUGAGGAUCACCCAUGUAUACAUAGGAUAUUGGUGAUCAGGCAUGUUUUACAGGAUAUGUCUGCGAGAAGGAUGCAAGUUGU | 633 | 346 |  |  |
| AAAAAGUGAGGAUAUACAUGAGGAUCACCCAUGUGAAAUCGGAAAAAAAACGAAAAAAGUAGAAGGCACAAAAA |  |  | 25.3 | 24.5 |
| UAUAUUUAUGUAGGAUAUGGUAUAUAAAAUAUACCAGAAGGACAUGAGGAUCACCCAUGUAUGAAAUUCCAUAAUUGCCGUGUA |  |  | 12.7 | 14.8 |
| AUUUUAUAACAAGGAUAUACUAAACAUGAGGAUCACCCAUGUAAUAUUAUGAGUGAGAGAGAGAAGUAGAAGGUGUAUUAUUUU |  |  | 102 | 128 |
| AAGGCGAGAGGAUAUACAUGAGGAUCACCCAUGUGUCGGCCCUCCGCAUAUGCCUUGUGUAGAAGGCUCCCGAA |  |  | 16.5 | 22.9 |
| CUCAUUAGUCAGGAUAUCGUGUGGGUAAUUGUACGAGAAGGGACGACAUGAGGAUCACCCAUGUGGUCUUUGAG |  |  | 71 | 317 |
| CCGUUACAUGAGGAUCACCCAUGUGAGGAUAUCGGUGUGACUGGCAGCGUGCGGGACUCGAGAAGGCACUGGGC |  |  | 71.2 | 87.9 |
| CACGGGUUAGGAUAUGCAUGGUGAAAAGACGCGAUCCUUAGACAUGAGGAUCACCCAUGUAGAAGGAACGCAAU |  |  | 18.6 | 15.9 |
| GUCGUGUUAGGAUAUGGCAACGGCUACGAAAGUAGUUGUUGUUAGAAGGAACAUGAGGAUCACCCAUGUAUGAC |  |  | 38 | 101 |
| AGAAACUACGAGAAGGACAAAACCGGUGCCGCAAACAUGAGGAUCACCCAUGUAGGAUAUCGUAGUUUCAGGAUCGUGAGAUCA |  |  | 9.2 | 31.2 |
| GUCAGCUCGUGAGGAUAUACAACACUGCUUCGGCAGUGUAUUAAGAUCACAUGAGGAUCACCCAUGUAGAAGGCGCGAGCUGAU |  |  | 13.3 | 243 |
| UUGGACGUCGUAGGAUAUGGAGGAUAUUCCUACAUGAGGAUCACCCAUGUUGACAUGGAAGAAGGACAGAAGGACGAUGUCCAU | 10.1 | 4.14 |  |  |
| UGGUACUAGGGAGGAUAUGGGAAGAUACAUGAGGAUCACCCAUGUUUAAGAAUGCCGAGAGGCAACAAGAAGGCCCUAGUACCU | 532 | 98.9 |  |  |
| GCGGGUAAAGCAGGAUAUCUAAUGUCACGGAAACAUGAGGAUCACCCAUGUAGAGAAGGGCUAAGUCAUACAAUUCGAAUUUGC |  |  | 9.04 | 8.24 |
| AAAAGACAUGAGGAUCACCCAUGUGAAAACGUGCAAGGAUAUGUGUGGAAACCGUACUAUACAGAAGGUGUGUGUC | 32 | 41.8 |  |  |
| CCCUCACAUGAGGAUCACCCAUGUCAGGAUAUCUCACAUCAGCCUUAGGCCGAUGUCUAGAGAAGGGACGUAUC |  |  | 22.7 | 30.3 |
| GCCAGGCAUGUAGGAUAUCCAUUGCGUCGCGUUGGAGAAGGGCAACACACAUGAGGAUCACCCAUGUGGUCACCCAUGUAGUGU |  |  | 489 | 524 |
| GCAACGCCUGACAUGAGGAUCACCCAUGUUAGAUUGUUAUGUCAGGAUAUUGUCGCUAAAGGUGAUGAGAAGGGAUAUGUUGCU | 1180 | 71 |  |  |

| Sequence | apparent Kd [1] [nM] | apparent Kd [2] [nM] | apparent Kd [3] [nM] | apparent Kd [4] [nM] |
| --- | --- | --- | --- | --- |
| GUGCGGUAGGAGAAGGACGGAGGCUUCUUUUCAUACAUGAGGAUCACCCAUGUAGGAUAUCCUACCUCACGCGGCCUACUUCUG |  |  | 5.22 | 5.06 |
| AAUCGAUGAUCAGGAUAUGUGGAGCCUCUAAGCGAUGAGGCGUACAUGAGGAUCACCCAUGUGACACAGAAGGGAUACAUGCGG | 60.7 | 8.43 |  |  |
| UUAUUUAGGUAGGAUAUCGAUAUUAAUCCCUAUCGAGAAGGGUCUACAUGAGGAUCACCCAUGUUAGCAUGUUU |  |  | 21.5 | 21.3 |
| AAAUGCAUAAAGGACACAUGAGGAUCACCCAUGUUUCUGUUCAAGGAUAUGAGGUGAAUGAUCCGUCAGAAGGUGAACUUGCUU | 180 | 400 |  |  |
| GUUCUUCCUGUGAGGAUAUCCAUGUUUCGGUUUGUGGAGAAGGUACAUGAGGAUCACCCAUGUCACCCGCGUUU |  |  | 14.1 | 15.8 |
| UAAGUCGGAGAUAAUAAUGAUUACAUGAGGAUCACCCAUGUAUAGGAUAUCGUCAGGAAUACUGACGAGAAGGAUACAACCGAC |  |  | 17.9 | 25.8 |
| GUCAGCUCGUGAGGAUAUACAUCACUGCUUCGGCAGUGUAUUAAGACAACAUGAGGAUCACCCAUGUAGAAGGCACGAGCUGAU |  |  | 16.9 | 20.4 |
| AAUUACAUGUAGAAGGUACUUAAUUAAGUGUUGUAAGGAUAUACCAAUUUAUUAGUUUUAAAGAUACAUGAGGAUCACCCAUGU | 10.6 | 9.2 |  |  |
| GGUAGAAACAUUAACAUGAGGAUCACCCAUGUCAAAAGAAAUGAGGAUAUCGUAUACAAUGUAUAUGAGAAGGCAUGGUCUACC | 7.78 | 5.77 |  |  |
| AAAGAAAAACUAGAGGAUAUCCGAGUGGUAACAUGAGGAUCACCCAUGUGAUGAAAGGAACAUGAGGAGAAGGCUAGAAGAAAAA | 21.7 | 8.11 |  |  |
| UGAUCGAGAGAUCUUAGAUUCUGCAAGGAUAUGCAGGAGUUGCGCUUUACAUGAGGAUCACCCAUGUAGAAGGUGUAGAGUCUA |  |  | 6.62 | 8.08 |
| AGUCGGAGCAGAGGAUAUAUACAUGAGGAUCACCCAUGUAAAUGAAUGAGCUGGAAACAGCAAGUAUAGAAGGCUGCUCCGACA |  |  | 15.2 | 16 |
| CAACUGUGAGGAUAUGGUGAGUAGUGCCUGAGCGCUGCUCACCAGAAGGCACAUGAGGAUCACCCAUGUAUGAC |  |  | 46 | 164 |
| UCCAACCCUGUGAGGAUAUCGUCCAUUUUUUGUUCCGAGAAGGCACAUGAGGAUCACCCAUGUUUUUUAUUUUU |  |  | 28.1 | 93.7 |
| UAAUAUUUAUGAUAUUAUUACAGUAGAAGGCUAUACAUGUGGAUACAUGAGGAUCACCCAUGUAUAGAGGAUAUAUACAUAUAU |  |  | 964 | 351 |
| GAUGUAUUCGUAGGAUAUCCGUCGCCACCGUGUGGAGAAGGACGAACAUGAGGAUCACCCAUGUAUCAUGGUGUGGACGCUUUC |  |  | 287 | 315 |
| UUUUUUUUGUGAGGAUAUACAACAUGAGGAUCACCCAUGUCAUGUUCAACAUGAGGAUCACCCAUGUAGAAGGCGCUUUUUUUU |  |  | 281 | 247 |
| AAAAAGUCAGGAUAUUCGGAUAGGAAAACGAAAACCUAUCCGAAGAAGGGACAUGAGGAUCACCCAUGUAAAAA |  |  | 27.4 | 46.5 |
| AACGCGUCAGGAUAUGCCAUAAAUUACCUAGUACGACCAUAGCAGAAGGGACAUGAGGAUCACCCAUGUAAAUA |  |  | 40.5 | 28.3 |
| CUUUUGUGAGGAUAUUAGUAUUAAAUAAAUAAAAUUACUACUGAGAAGGCACAUGAGGAUCACCCAUGUUCCUC |  |  | 30.3 | 131 |
| AUCAGCUCGUCAGGAUAUACGUAAUGGUAAGAUCACAUGAGGAUCACCCAUGUAGAAGGGACGAGCUGAUAAGCACGAAAGUGC |  |  | 192 | 676 |
